Measured values as given in ChEMBL document CHEMBL1152213, “Design, synthesis and antiviral efficacy of a series of potent chloropyridyl ester-derived SARS-CoV 3CLpro inhibitors” (Bioorg Med Chem Lett, 2008).
Active and inactive are the calls of the source. The rule behind the calls is not given here.

Tested on: SARS-CoV
Test: Antiviral activity against SARS-CoV Urbani in african green monkey Vero E6 cells assessed as cell viability after 48 hrs
Format: functional, organism-based
Settings: Severe acute respiratory syndrome-related coronavirus

`O=C(Oc1cncc(Cl)c1)c1ccc2[nH]ccc2c1` and `O=C(Oc1cncc(Cl)c1)c1ccc2cc[nH]c2c1` are within 1.5-fold of each other in IC50: 310 nM for the first, 230 nM for the second.

First: O=C(Oc1cncc(Cl)c1)c1cccc2cc[nH]c12
Second: CC(=O)n1ccc2c(C(=O)Oc3cncc(Cl)c3)cccc21
The IC50 of the first is 14-fold lower: 80 nM for the first, 1080 nM for the second. The first is the more potent here.

Compared with `CC(C)(C)OC(=O)N[C@@H]1C(=O)N2[C@@H]1SC(C)(C)[C@@H]2C(=O)Oc1cncc(Cl)c1`, `CC(=O)N1Cc2ccccc2C[C@H]1C(=O)Oc1cncc(Cl)c1` is lower in IC50: over 100000 nM for the first, 140 nM for the second.

Going from `O=C(On1nnc2ccccc21)c1ccc2[nH]ccc2c1` to `O=C(Oc1cncc(Cl)c1)c1ccc2c(ccn2S(=O)(=O)c2cccc([N+](=O)[O-])c2)c1`, the IC50 falls from 200 nM to 89 nM (2.2-fold). The second is the more potent here.

`CC(=O)n1ccc2cc(C(=O)Oc3cncc(Cl)c3)ccc21` and `Cc1ccc(S(=O)(=O)n2ccc3cc(C(=O)Oc4cncc(Cl)c4)ccc32)cc1` are within 1.5-fold of each other in IC50: 400 nM for the first, 370 nM for the second.

Biological target: Replicase polyprotein 1a (Severe acute respiratory syndrome-related coronavirus) (UniProt P0C6U8)
Test: Inhibition of SARS 3Clpro measured by rate of reaction
Settings: not given
Outline: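 Full-length authentic enzyme at 100 nM in 50 mM HEPES pH 7.5 with 1 mM DTT and 0.01 mg/mL BSA. IC50 taken from reaction rates across increasing inhibitor concentrations.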

With `CC(=O)n1ccc2c(C(=O)Oc3cncc(Cl)c3)cccc21` the Activity was “inactive”.
`CC(=O)n1ccc2cc(C(=O)Oc3cncc(Cl)c3)ccc21` was tested, and the Activity was “inactive”.
